Measurements as given in ChEMBL document CHEMBL5058577, “EUbOPEN Chemogenomics Library 2 (Multiplex)” (2022).

Test system: HEK-293T
Test: Multiplex assay against HEK293T
Type: toxicity, cell-based
Details: human
How it was run: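 At seeding, live cells were stained with Hoechst33342, BioTracker Green Microtubule Cytoskeleton Dye, MitoTracker Red and Annexin V Alexa Fluor 680. After compound addition they were imaged on a CQ1 microscope at 37°C and 5% CO2, and CellPathfinder machine-learning gating sorted them into Hoechst high-intensity objects or normal cells, with normal cells further split into healthy, pyknosed or fragmented nuclei and pyknosed cells into mitotic or apoptotic. Tubulin, mitochondrial-mass and membrane-permeability phenotypes are given as per cents of cells with healthy nuclei.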

[1] = 12 h, 1 µM, compound concentration 1 uM, replicate 1
[2] = 12 h, 1 µM, compound concentration 1 uM, replicate 2
[3] = 12 h, 10 µM, compound concentration 10 uM, replicate 1
[4] = 12 h, 10 µM, compound concentration 10 uM, replicate 2
[5] = 24 h, 1 µM, compound concentration 1 uM, replicate 1
[6] = 24 h, 1 µM, compound concentration 1 uM, replicate 2
[7] = 24 h, 10 µM, compound concentration 10 uM, replicate 1
[8] = 24 h, 10 µM, compound concentration 10 uM, replicate 2
[9] = 48 h, 1 µM, compound concentration 1 uM, replicate 1
[10] = 48 h, 1 µM, compound concentration 1 uM, replicate 2
[11] = 48 h, 10 µM, compound concentration 10 uM, replicate 1
[12] = 48 h, 10 µM, compound concentration 10 uM, replicate 2

C[C@H]1[C@H]2CC[C@H]3[C@@H]4CC=C5C[C@@H](N(C)C)CC[C@]5(C)[C@H]4CC[C@]23CN1C [CONESSINE]
Population Apoptotic (%) [1]: 35% | Population Fragmented Nuclei (%) [1]: 5% | Population Healthy Nuclei (%) [1]: 78% | Population Hoechst High Intensity Objects (%) [1]: 6% | Population Membrane Permeable-Phenotype (%) [1]: 0% | Population Mitochondria Different-Phenotype (%) [1]: 39% | Population Mitotic Cells (%) [1]: 65% | Population Normal (%) [1]: 93% | Population Pyknosed Nuclei (%) [1]: 16% | Population Tubulin-Different-Phenotype (%) [1]: 26% | Total Cell Count [1]: 400 | Population Apoptotic (%) [2]: 48% | Population Fragmented Nuclei (%) [2]: 4% | Population Healthy Nuclei (%) [2]: 85% | Population Hoechst High Intensity Objects (%) [2]: 8% | Population Mitochondria Different-Phenotype (%) [2]: 58% | Population Mitotic Cells (%) [2]: 51% | Population Normal (%) [2]: 91% | Population Pyknosed Nuclei (%) [2]: 10% | Population Tubulin-Different-Phenotype (%) [2]: 22% | Total Cell Count [2]: 356 | Population Apoptotic (%) [3]: 35% | Population Fragmented Nuclei (%) [3]: 6% | Population Healthy Nuclei (%) [3]: 77% | Population Hoechst High Intensity Objects (%) [3]: 6% | Population Membrane Permeable-Phenotype (%) [3]: 1% | Population Mitochondria Different-Phenotype (%) [3]: 56% | Population Mitotic Cells (%) [3]: 65% | Population Normal (%) [3]: 93% | Population Pyknosed Nuclei (%) [3]: 15% | Population Tubulin-Different-Phenotype (%) [3]: 38% | Total Cell Count [3]: 419 | Population Apoptotic (%) [4]: 59% | Population Fragmented Nuclei (%) [4]: 7% | Population Healthy Nuclei (%) [4]: 78% | Population Hoechst High Intensity Objects (%) [4]: 9% | Population Membrane Permeable-Phenotype (%) [4]: 0% | Population Mitochondria Different-Phenotype (%) [4]: 62% | Population Mitotic Cells (%) [4]: 40% | Population Normal (%) [4]: 90% | Population Pyknosed Nuclei (%) [4]: 14% | Population Tubulin-Different-Phenotype (%) [4]: 30% | Total Cell Count [4]: 384 | Population Apoptotic (%) [5]: 26% | Population Fragmented Nuclei (%) [5]: 9% | Population Healthy Nuclei (%) [5]: 80% | Population Hoechst High Intensity Objects (%) [5]: 5% | Population Membrane Permeable-Phenotype (%) [5]: 1% | Population Mitochondria Different-Phenotype (%) [5]: 22% | Population Mitotic Cells (%) [5]: 73% | Population Normal (%) [5]: 94% | Population Pyknosed Nuclei (%) [5]: 10% | Population Tubulin-Different-Phenotype (%) [5]: 17% | Total Cell Count [5]: 514 | Population Apoptotic (%) [6]: 25% | Population Fragmented Nuclei (%) [6]: 8% | Population Healthy Nuclei (%) [6]: 81% | Population Hoechst High Intensity Objects (%) [6]: 4% | Population Membrane Permeable-Phenotype (%) [6]: 0% | Population Mitochondria Different-Phenotype (%) [6]: 34% | Population Mitotic Cells (%) [6]: 75% | Population Normal (%) [6]: 95% | Population Tubulin-Different-Phenotype (%) [6]: 16% | Total Cell Count [6]: 484 | Population Apoptotic (%) [7]: 27% | Population Fragmented Nuclei (%) [7]: 9% | Population Healthy Nuclei (%) [7]: 79% | Population Hoechst High Intensity Objects (%) [7]: 6% | Population Membrane Permeable-Phenotype (%) [7]: 1% | Population Mitochondria Different-Phenotype (%) [7]: 38% | Population Mitotic Cells (%) [7]: 72% | Population Normal (%) [7]: 93% | Population Pyknosed Nuclei (%) [7]: 11% | Population Tubulin-Different-Phenotype (%) [7]: 28% | Total Cell Count [7]: 572 | Population Apoptotic (%) [8]: 47% | Population Healthy Nuclei (%) [8]: 82% | Population Hoechst High Intensity Objects (%) [8]: 9% | Population Membrane Permeable-Phenotype (%) [8]: 0% | Population Mitochondria Different-Phenotype (%) [8]: 43% | Population Mitotic Cells (%) [8]: 52% | Population Normal (%) [8]: 90% | Population Pyknosed Nuclei (%) [8]: 7% | Population Tubulin-Different-Phenotype (%) [8]: 24% | Total Cell Count [8]: 474 | Population Apoptotic (%) [9]: 30% | Population Fragmented Nuclei (%) [9]: 9% | Population Healthy Nuclei (%) [9]: 82% | Population Hoechst High Intensity Objects (%) [9]: 2% | Population Membrane Permeable-Phenotype (%) [9]: 1% | Population Mitochondria Different-Phenotype (%) [9]: 18% | Population Mitotic Cells (%) [9]: 69% | Population Normal (%) [9]: 97% | Population Pyknosed Nuclei (%) [9]: 7% | Population Tubulin-Different-Phenotype (%) [9]: 12% | Total Cell Count [9]: 735 | Population Apoptotic (%) [10]: 36% | Population Fragmented Nuclei (%) [10]: 10% | Population Healthy Nuclei (%) [10]: 83% | Population Hoechst High Intensity Objects (%) [10]: 4% | Population Mitochondria Different-Phenotype (%) [10]: 20% | Population Mitotic Cells (%) [10]: 63% | Population Normal (%) [10]: 95% | Population Pyknosed Nuclei (%) [10]: 5% | Population Tubulin-Different-Phenotype (%) [10]: 11% | Total Cell Count [10]: 630 | Population Apoptotic (%) [11]: 27% | Population Fragmented Nuclei (%) [11]: 14% | Population Healthy Nuclei (%) [11]: 78% | Population Hoechst High Intensity Objects (%) [11]: 4% | Population Membrane Permeable-Phenotype (%) [11]: 1% | Population Mitochondria Different-Phenotype (%) [11]: 23% | Population Mitotic Cells (%) [11]: 72% | Population Normal (%) [11]: 95% | Population Pyknosed Nuclei (%) [11]: 6% | Population Tubulin-Different-Phenotype (%) [11]: 15% | Total Cell Count [11]: 767 | Population Apoptotic (%) [12]: 36% | Population Fragmented Nuclei (%) [12]: 10% | Population Healthy Nuclei (%) [12]: 81% | Population Hoechst High Intensity Objects (%) [12]: 5% | Population Membrane Permeable-Phenotype (%) [12]: 0% | Population Mitochondria Different-Phenotype (%) [12]: 32% | Population Mitotic Cells (%) [12]: 63% | Population Normal (%) [12]: 94% | Population Pyknosed Nuclei (%) [12]: 7% | Population Tubulin-Different-Phenotype (%) [12]: 17% | Total Cell Count [12]: 618
